Data set [1] is described as follows: folding enthalpy; higher = less favourable; fluorescence melt of hairpins on a sequencing array, two-state fit. The note with it: sodium 0.088 M. Summed up:
(§1)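 Folding enthalpy and melting temperature come from bootstrapped two-state fits to Cy3 fluorescence of library hairpins carrying annealed Cy3 and quencher oligos on a sequenced MiSeq flow cell. Imaging was done in 50 mM Na-HEPES pH 8.0, 25 mM NaCl, stepping by 2.5 °C up to 60 °C, and signals were normalised to pre-quench Cy3 and to control constructs. Results of four replicates were combined by inverse variance, and fitted temperatures were raised by 9.35 °C to match UV melts.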

Data set [2] is described as follows: melting temperature; fluorescence melt of hairpins on a sequencing array, two-state fit, raised by 9.35 °C to match UV melts. The note with it: sodium 0.088 M. Summed up:
as §1

Turning to GGCGACGAAAGTCTAGCC ((((((....)))..))), the folding enthalpy in data set [1] was -28.6 kcal/mol. For the same sequence, in data set [2], the Tm stood at 54.5 °C.

Regarding GGAGCCGAAAGGCACTCC ((((((....)))..))), the folding enthalpy in data set [1] is -11.1 kcal/mol. For the same sequence, the Tm in data set [2] turned out to be 39.9 °C.

As for GATCCCTCTGGGGATC ((((((....)))))), in data set [1], the folding enthalpy is -39.1 kcal/mol. In addition, the Tm in data set [2] was found to be 61.5 °C.

On to GGGGACGAAAGTCGTCCC ((((((....)))..))), for which the folding enthalpy in data set [1] was -20.8 kcal/mol. The Tm in data set [2] stood at 61.3 °C.

As for GATCTCGCAAGAGATC ((((((....)))))), the folding enthalpy in data set [1] was -37.5 kcal/mol. Moreover, in data set [2], the Tm was found to be 67.3 °C.

On to GCATCAGAAATGATGC ((((((....)))))), for which the folding enthalpy in data set [1] is -38.7 kcal/mol. For the same sequence, in data set [2], the Tm turned out to be 57.9 °C.

As for GGACTCCCGAAAGGGTCC (((..(((....)))))), the folding enthalpy in data set [1] is -16.8 kcal/mol. In addition, in data set [2], the Tm is 45.3 °C.

Regarding CGGTCGGAAACGAGACCG ((((((....)))..))), the folding enthalpy in data set [1] was -38.6 kcal/mol. Besides, in data set [2], the Tm is 49.9 °C.

With GCGTTTGGAAACAAACAC (.(((((....))))).), in data set [1], the folding enthalpy is -12.8 kcal/mol. Besides, in data set [2], the Tm stood at 40.6 °C.

Consider GATCAGGTTTCTGATC ((((((....)))))), for which the folding enthalpy in data set [1] was -46.7 kcal/mol. In addition, in data set [2], the Tm is 51.8 °C.

With GATCCAGCTTGGATC ((((((...)))))), the folding enthalpy in data set [1] was -32.9 kcal/mol. For the same sequence, the Tm in data set [2] came out at 52 °C.

Turning to GCTCCCGAAAGGGTAAGC ((((((....)))..))), the folding enthalpy in data set [1] is -20.7 kcal/mol. Further, the Tm in data set [2] is 46.2 °C.

Turning to GATCGTTGATACGATC ((((((....)))))), the folding enthalpy in data set [1] is -35.3 kcal/mol. Moreover, in data set [2], the Tm amounted to 54.3 °C.

Turning to GCAGTTGGAAACAACTGC (((((((....))))))), the folding enthalpy in data set [1] was -63.5 kcal/mol. Also, the Tm in data set [2] came out at 62.5 °C.

In the case of GGATGCGGAAACGTGTCC (((..((....))..))), the folding enthalpy in data set [1] was -34.9 kcal/mol. Further, the Tm in data set [2] is 48.4 °C.

As for GATCTCTTATGAGATC ((((((....)))))), in data set [1], the folding enthalpy is -43.4 kcal/mol. The Tm in data set [2] is 54.1 °C.

As to GGACGACGAAAGTCCTCC (((.(((....))).))), the folding enthalpy in data set [1] is -19.4 kcal/mol. Also, the Tm in data set [2] amounted to 45.4 °C.

Turning to GTGATCCGAAAGGACAC (((.(((....)))))), the folding enthalpy in data set [1] was -22.5 kcal/mol. For the same sequence, in data set [2], the Tm was determined as 50.7 °C.

Take GAGTTGGCGAAAGCCCTC (((..(((....)))))): in data set [1], the folding enthalpy was -11.1 kcal/mol. For the same sequence, in data set [2], the Tm was 28.7 °C.

Turning to GCAATGCGAAAGCGTCGC ((.(.((....)).).)), the folding enthalpy in data set [1] is -19.3 kcal/mol. Also, in data set [2], the Tm was 45.4 °C.

For the sequence GCTATCGAAAGATCGAGC ((((((....)))..))), in data set [1], the folding enthalpy was -10.1 kcal/mol. Moreover, the Tm in data set [2] came to 29.7 °C.

GGGACACCGAAAGGTCCC (((..(((....)))))): the folding enthalpy in data set [1] was -27.7 kcal/mol. Moreover, the Tm in data set [2] amounted to 51.4 °C.

On to GGCAAGGCGAAAGCCGCC (((..(((....)))))), for which the folding enthalpy in data set [1] is -13.6 kcal/mol. For the same sequence, in data set [2], the Tm amounted to 59.6 °C.

Consider GGTAATCGAAAGATGACC (((.(((....))).))), for which the folding enthalpy in data set [1] is -33.9 kcal/mol. Moreover, in data set [2], the Tm turned out to be 47.5 °C.

For GGCTTGGGAAACCAGGCC (((.(((....))).))), in data set [1], the folding enthalpy is -49 kcal/mol. For the same sequence, the Tm in data set [2] worked out at 56.1 °C.

Consider GCCTTCGGAAACGAAAGC ((.((((....)))).)), for which, in data set [1], the folding enthalpy was -22 kcal/mol. The Tm in data set [2] amounted to 40.4 °C.

GCTCACGAAAGTGCTAGC ((((((....)))..))): the folding enthalpy in data set [1] is -15.6 kcal/mol. The Tm in data set [2] worked out at 35.8 °C.

Consider GCTGGCCGAAAGGCGAGC (((.(((....))).))), for which the folding enthalpy in data set [1] was -26.3 kcal/mol. For the same sequence, in data set [2], the Tm worked out at 66.5 °C.

Consider GCGCGGCGAAAGCGGTGC ((.(.((....)).).)), for which, in data set [1], the folding enthalpy is -31.2 kcal/mol. Also, in data set [2], the Tm turned out to be 65.2 °C.

Take GATCGAGGGATCGATC ((((((....)))))): the folding enthalpy in data set [1] is -34.2 kcal/mol. Further, in data set [2], the Tm stood at 53.4 °C.

Regarding GATCATGGCTATGATC ((((((....)))))), in data set [1], the folding enthalpy was -40.6 kcal/mol. Besides, the Tm in data set [2] was 53.7 °C.

On to GTCCCTGGAAACAAGGAC ((((.((....)).)))), for which the folding enthalpy in data set [1] was -20 kcal/mol. Besides, the Tm in data set [2] came out at 34.7 °C.

As to GAGGACGAAAGTCGCTC ((((((....))).))), in data set [1], the folding enthalpy was -17.8 kcal/mol. Moreover, the Tm in data set [2] is 46 °C.

Consider GCGACGCGAAAGCTACGC (((..((....))..))), for which the folding enthalpy in data set [1] was -18.6 kcal/mol. Also, the Tm in data set [2] stood at 52.5 °C.

With GCTCTCGAAAGAGCAGC ((((((....))).))), the folding enthalpy in data set [1] was -15.4 kcal/mol. Also, the Tm in data set [2] was 48.2 °C.

For GTCTGTCGAAAGACGGAC (((.(((....))).))), in data set [1], the folding enthalpy is -36.6 kcal/mol. For the same sequence, the Tm in data set [2] was 63.2 °C.

For GGTACCGAAAGGTAAACC ((((((....)))..))), in data set [1], the folding enthalpy is -16.2 kcal/mol. In addition, in data set [2], the Tm is 40.5 °C.

As for GATCCCTTATGGGATC ((((((....)))))), the folding enthalpy in data set [1] is -36.5 kcal/mol. The Tm in data set [2] was found to be 65.4 °C.

As for GGTAATGGAAACACTACC ((((.((....)).)))), the folding enthalpy in data set [1] was -15.4 kcal/mol. For the same sequence, in data set [2], the Tm is 30.1 °C.

As for GCTACGCGAAAGCGACGC ((..(((....)))..)), the folding enthalpy in data set [1] was -15.1 kcal/mol. Also, in data set [2], the Tm came to 40.2 °C.

Regarding ACCAAGAAATTGGT (((((....))))), the folding enthalpy in data set [1] was -13.7 kcal/mol. Also, the Tm in data set [2] was 37.5 °C.

GATGTCCGAAAGGAATC (((.(((....)))))): in data set [1], the folding enthalpy is -13.5 kcal/mol. The Tm in data set [2] was 31.5 °C.

As for GATCTCATCAGAGATC ((((((....)))))), in data set [1], the folding enthalpy was -35.2 kcal/mol. Besides, the Tm in data set [2] worked out at 55.6 °C.

For the sequence GATCTCTCTAGAGATC ((((((....)))))), in data set [1], the folding enthalpy is -37.4 kcal/mol. In data set [2], the Tm was 56.3 °C.

Consider GATCTTGGAAACGAGATC (((((.(....).))))), for which the folding enthalpy in data set [1] is -36.7 kcal/mol. Besides, in data set [2], the Tm is 44.2 °C.

Turning to GCCTCATCGAAAGATGGC (((..(((....)))))), the folding enthalpy in data set [1] is -10.1 kcal/mol. For the same sequence, in data set [2], the Tm came to 43.8 °C.

Regarding GCGAGCACGAAAGTGCGC (((..(((....)))))), the folding enthalpy in data set [1] was -8.47 kcal/mol. In addition, the Tm in data set [2] turned out to be 56.9 °C.

Consider GTAGGGCGAAAGCCGTAC (((.(((....))).))), for which, in data set [1], the folding enthalpy is -23.6 kcal/mol. Moreover, the Tm in data set [2] came out at 56.8 °C.

For GATGGAGGAAACTCTATC (((.(((....))).))), the folding enthalpy in data set [1] was -24.4 kcal/mol. In addition, the Tm in data set [2] turned out to be 37.8 °C.

On to ATGTAGAAATACAT (((((....))))), for which the folding enthalpy in data set [1] was -7.12 kcal/mol. Moreover, the Tm in data set [2] worked out at 28.2 °C.

Turning to TCGGTGAAAACCGA (((((....))))), the folding enthalpy in data set [1] was -17.7 kcal/mol. In addition, the Tm in data set [2] turned out to be 53 °C.

GGCTATCGAAAGATGCC (((.(((....)))))): the folding enthalpy in data set [1] is -25.3 kcal/mol. Further, the Tm in data set [2] stood at 52.8 °C.

For the sequence GCCCTGTCGAAAGACGGC (((..(((....)))))), the folding enthalpy in data set [1] is -15.4 kcal/mol. Further, in data set [2], the Tm came out at 44.5 °C.

Turning to GCTGTGTCGAAAGACAGC (((..(((....)))))), the folding enthalpy in data set [1] is -17.3 kcal/mol. Besides, in data set [2], the Tm worked out at 48.9 °C.

For GGCATCGGAAACGATGTC (.(((((....))))).), the folding enthalpy in data set [1] was -42.1 kcal/mol. The Tm in data set [2] was found to be 55.9 °C.
